This note sets out measurements from ChEMBL document CHEMBL4251664, “Biocompatible Boron-Containing Prodrugs of Belinostat for the Potential Treatment of Solid Tumors” (ACS Med Chem Lett, 2018).

A word on the IC50: it is the concentration at which inhibition is half-maximal. The low end stands for greater potency, the high end for weaker potency. For orientation: T/C means the ratio of treated to control.

A short description of data set [1]: Drug level in human MDA-MB-231 cells treated with (E)-3-(3-(N-phenylsulfamoyl)phenyl)-N-(4-(4,4,5,5-tetramethyl-1,3,2-dioxaborolan-2-yl)benzyloxy)acrylamide measured after 1 to 6 days by UHPLC-MS/MS analysis. The class given is ADME, cell-based. An outline of the steps: (§1)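 MDA-MB-231 or HeLa cells were incubated with the pinacol boronate prodrug, and culture medium was sampled daily from day 1 to day 6. The prodrug, boronic acid forms and belinostat were separated, identified and quantified by HPLC coupled to an Orbitrap mass spectrometer. Results are in ng/mL as mean ± SEM of triplicate experiments.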

Data set [2] is described as follows: Drug level in human HeLa cells treated with (E)-3-(3-(N-phenylsulfamoyl)phenyl)-N-(4-(4,4,5,5-tetramethyl-1,3,2-dioxaborolan-2-yl)benzyloxy)acrylamide measured after 1 to 6 days by UHPLC-MS/MS analysis. Format: ADME, cell-based. The gist of the method: as §1
Data set [3] deals with MDA-MB-231. In words: Antiproliferative activity against human MDA-MB-231 cells after 72 hrs by resazurin dye based fluorescence assay. Format: functional, cell-based. As to conditions: MDA-MB-231, 72 h.
Data set [4] concerns A549. In words: Antiproliferative activity against human A549 cells after 72 hrs by resazurin dye based fluorescence assay. Format: functional, cell-based. As to conditions: A549, 72 h.
Data set [5] has as its system HeLa. Description: Antiproliferative activity against human HeLa cells after 72 hrs by resazurin dye based fluorescence assay. The class given is functional, cell-based. In general terms: The colour change of resazurin is a common sign of viable cells or microbes.
Data set [6] relates to MDA-MB-231. In words: Prodrug conversion in human MDA-MB-231 cells assessed as belinostat level after 1 day by UHPLC-MS/MS analysis. As to conditions: mda-mb-231, 24 h. The class given is ADME, cell-based. The gist of the method:
as §1

Data set [7] has as its system MDA-MB-231. Description: Prodrug conversion in human MDA-MB-231 cells assessed as belinostat level after 2 days by UHPLC-MS/MS analysis. As to conditions: mda-mb-231, 48 h. Format: ADME, cell-based. An outline of the steps:
as §1

Data set [8] relates to MDA-MB-231. In words: Prodrug conversion in human MDA-MB-231 cells assessed as belinostat level after 3 days by UHPLC-MS/MS analysis. As to conditions: mda-mb-231, 72 h. The class given is ADME, cell-based. An outline of the steps:
as §1

Data set [9] concerns MDA-MB-231. Description: Prodrug conversion in human MDA-MB-231 cells assessed as belinostat level after 4 days by UHPLC-MS/MS analysis. The class given is ADME, cell-based. As to conditions: mda-mb-231, 96 h. An outline of the steps:
as §1

The subject of data set [10] is MDA-MB-231. Description: Prodrug conversion in human MDA-MB-231 cells assessed as belinostat level after 5 days by UHPLC-MS/MS analysis. The class given is ADME, cell-based. As to conditions: mda-mb-231, 120 h. The gist of the method:
as §1

The test system of data set [11] is MDA-MB-231. In words: Prodrug conversion in human MDA-MB-231 cells assessed as belinostat level after 6 days by UHPLC-MS/MS analysis. The class given is ADME, cell-based. As to conditions: mda-mb-231, 144 h. The gist of the method:
as §1

Data set [12] deals with HeLa. Description: Prodrug conversion in human HeLa cells assessed as belinostat level after 1 day by UHPLC-MS/MS analysis. The class given is ADME, cell-based. As to conditions: 24 h. An outline of the steps: as §1
In data set [13] the test system is HeLa. Description: Prodrug conversion in human HeLa cells assessed as belinostat level after 2 days by UHPLC-MS/MS analysis. Format: ADME, cell-based. As to conditions: 48 h. The gist of the method:
as §1

The test system of data set [14] is HeLa. Description: Prodrug conversion in human HeLa cells assessed as belinostat level after 3 days by UHPLC-MS/MS analysis. Format: ADME, cell-based. As to conditions: 72 h. An outline of the steps: as §1
For data set [15], the system named is HeLa. In words: Prodrug conversion in human HeLa cells assessed as belinostat level after 4 days by UHPLC-MS/MS analysis. Format: ADME, cell-based. As to conditions: 96 h. The gist of the method:
as §1

The test system of data set [16] is HeLa. In words: Prodrug conversion in human HeLa cells assessed as belinostat level after 5 days by UHPLC-MS/MS analysis. As to conditions: 120 h. The class given is ADME, cell-based. An outline of the steps:
as §1

For data set [17], the system named is HeLa. Description: Prodrug conversion in human HeLa cells assessed as belinostat level after 6 days by UHPLC-MS/MS analysis. The class given is ADME, cell-based. As to conditions: 144 h. The gist of the method:
as §1

Data set [18] relates to MDA-MB-231. Description: Prodrug conversion in human MDA-MB-231 cells assessed as (E)-3-((3-(3-(N-phenylsulfamoyl)phenyl)acrylamidooxy)methyl)phenylboronic acid level after 1 day by UHPLC-MS/MS analysis. As to conditions: mda-mb-231, 24 h. Format: ADME, cell-based. An outline of the steps: as §1
For data set [19], the system named is MDA-MB-231. In words: Prodrug conversion in human MDA-MB-231 cells assessed as (E)-3-((3-(3-(N-phenylsulfamoyl)phenyl)acrylamidooxy)methyl)phenylboronic acid level after 2 days by UHPLC-MS/MS analysis. Format: ADME, cell-based. As to conditions: mda-mb-231, 48 h. An outline of the steps: as §1
In data set [20] the test system is MDA-MB-231. Description: Prodrug conversion in human MDA-MB-231 cells assessed as (E)-3-((3-(3-(N-phenylsulfamoyl)phenyl)acrylamidooxy)methyl)phenylboronic acid level after 3 days by UHPLC-MS/MS analysis. Format: ADME, cell-based. As to conditions: mda-mb-231, 72 h. An outline of the steps: as §1
Data set [21] relates to MDA-MB-231. In words: Prodrug conversion in human MDA-MB-231 cells assessed as (E)-3-((3-(3-(N-phenylsulfamoyl)phenyl)acrylamidooxy)methyl)phenylboronic acid level after 4 days by UHPLC-MS/MS analysis. As to conditions: mda-mb-231, 96 h. The class given is ADME, cell-based. The gist of the method: as §1
Data set [22] concerns MDA-MB-231. Description: Prodrug conversion in human MDA-MB-231 cells assessed as (E)-3-((3-(3-(N-phenylsulfamoyl)phenyl)acrylamidooxy)methyl)phenylboronic acid level after 5 days by UHPLC-MS/MS analysis. Format: ADME, cell-based. As to conditions: mda-mb-231, 120 h. An outline of the steps:
as §1

Data set [23] deals with MDA-MB-231. In words: Prodrug conversion in human MDA-MB-231 cells assessed as (E)-3-((3-(3-(N-phenylsulfamoyl)phenyl)acrylamidooxy)methyl)phenylboronic acid level after 6 days by UHPLC-MS/MS analysis. As to conditions: mda-mb-231, 144 h. The class given is ADME, cell-based. An outline of the steps:
as §1

The test system of data set [24] is HeLa. In words: Prodrug conversion in human HeLa cells assessed as (E)-3-((3-(3-(N-phenylsulfamoyl)phenyl)acrylamidooxy)methyl)phenylboronic acid level after 1 day by UHPLC-MS/MS analysis. As to conditions: 24 h. Format: ADME, cell-based. An outline of the steps: as §1
Data set [25] concerns HeLa. In words: Prodrug conversion in human HeLa cells assessed as (E)-3-((3-(3-(N-phenylsulfamoyl)phenyl)acrylamidooxy)methyl)phenylboronic acid level after 2 days by UHPLC-MS/MS analysis. As to conditions: 48 h. Format: ADME, cell-based. The gist of the method: as §1
Data set [26] relates to HeLa. In words: Prodrug conversion in human HeLa cells assessed as (E)-3-((3-(3-(N-phenylsulfamoyl)phenyl)acrylamidooxy)methyl)phenylboronic acid level after 3 days by UHPLC-MS/MS analysis. Format: ADME, cell-based. As to conditions: 72 h. The gist of the method: as §1
For data set [27], the system named is HeLa. In words: Prodrug conversion in human HeLa cells assessed as (E)-3-((3-(3-(N-phenylsulfamoyl)phenyl)acrylamidooxy)methyl)phenylboronic acid level after 4 days by UHPLC-MS/MS analysis. Format: ADME, cell-based. As to conditions: 96 h. An outline of the steps: as §1
Data set [28] relates to HeLa. Description: Prodrug conversion in human HeLa cells assessed as (E)-3-((3-(3-(N-phenylsulfamoyl)phenyl)acrylamidooxy)methyl)phenylboronic acid level after 5 days by UHPLC-MS/MS analysis. The class given is ADME, cell-based. As to conditions: 120 h. The gist of the method:
as §1

For data set [29], the system named is HeLa. In words: Prodrug conversion in human HeLa cells assessed as (E)-3-((3-(3-(N-phenylsulfamoyl)phenyl)acrylamidooxy)methyl)phenylboronic acid level after 6 days by UHPLC-MS/MS analysis. The class given is ADME, cell-based. As to conditions: 144 h. An outline of the steps: as §1
Data set [30] deals with MCF7. In words: Antiproliferative activity against human MCF7 cells after 72 hrs by resazurin dye based fluorescence assay. Format: functional, cell-based. As to conditions: MCF7, 72 h.
In data set [31] the test system is MCF-10A. Description: Cytotoxicity against human MCF10A cells assessed as reduction in cell proliferation at 10 uM after 72 hrs by resazurin dye based fluorescence assay.
The subject of data set [32] is MCF7. In words: Antitumor activity against human MCF7 cells implanted in ovariectomized nu/nu mouse assessed as tumor volume at 10 mg/kg, sc administered once daily for 22 days measured on day 12 during compound dosing (reference value: 869 +/- 173 mm3). The class given is functional.
For data set [33], the system named is MCF7. Description: Antitumor activity against human MCF7 cells implanted in ovariectomized nu/nu mouse assessed as tumor volume at 10 mg/kg, sc administered once daily for 22 days measured post last dose (reference value: 869 +/- 173 mm3). The class given is functional.
Data set [34] deals with MCF7. In words: Antitumor activity against human MCF7 cells implanted in ovariectomized nu/nu mouse assessed as tumor weight at 10 mg/kg, sc administered once daily for 22 days measured post last dose (reference value: 743 +/- 142 mg). Format: functional.
Data set [35] concerns MCF7. Description: Antitumor activity against human MCF7 cells implanted in ovariectomized nu/nu mouse assessed as tumor volume at 10 mg/kg, sc administered once daily for 22 days measured post last dose relative to control. Format: functional.
Data set [36] concerns MCF7. In words: Antitumor activity against human MCF7 cells implanted in ovariectomized nu/nu mouse assessed as tumor growth inhibition at 10 mg/kg, sc administered once daily for 22 days measured post last dose relative to control. Format: functional. As to conditions: 528 h, read-out: TGI.
In data set [37] the test system is Mus musculus. Description: Toxicity in ovariectomized nu/nu mouse implanted with human MCF7 cells assessed as effect on body weight at 10 mg/kg, sc administered once daily for 22 days. Format: organism-based. As to conditions: in vivo, 528 h. The gist of the method:
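MCF-7 xenograft in mice, dosed 10 mg/kg/day by subcutaneous injection alongside a vehicle group. Treatment ran 22 days. Body weights were compared with the vehicle group, and tumour volume was measured over the same period. At the end, mice were sacrificed and tumours removed.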

Data set [38] can be described thus: Drug uptake in tumor of ovariectomized nu/nu mouse implanted with human MCF7 cells at 10 mg/kg, sc administered once daily for 22 days measured post last dose by HPLC-MS/MS analysis. Format: ADME, organism-based, Neoplasm. As to conditions: female, read-out: Drug uptake. The gist of the method: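 After 22 days of 10 mg/kg/day subcutaneous dosing in MCF-7 xenograft mice, animals were sacrificed. Tumours were excised, homogenized and extracted, then analysed by HPLC–MS/MS for belinostat and the free boronic acid. Results are expressed as ng/g tissue.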

Turning to `O=C(/C=C/c1cccc(S(=O)(=O)Nc2ccccc2)c1)NOCc1ccc(B(O)O)cc1`, the Drug metabolism result in data set [1] and in [2] was “Metabolite_Detected” throughout.
Consider `CC1(C)OB(c2cccc(CONC(=O)/C=C/c3cccc(S(=O)(=O)Nc4ccccc4)c3)c2)OC1(C)C`, for which the IC50 in [3] was 2030 nM; in data set [4], 3600 nM; in data set [5], 8320 nM. Besides, the Drug metabolism result in data set [6], in data set [7], in [8], in [9], in [10] and in data set [11] was “Metabolite_Notdetected” in each case. Besides, the Drug metabolism entry in data set [12], in data set [13], in data set [14], in data set [15], in data set [16] and in data set [17] was “Metabolite_Notdetected” in each case. Also, the Drug metabolism in [18] turned out to be 359.1 ng/mL; in [19], 262.9 ng/mL; in data set [20] it was 199 ng/mL; in [21] it was 198.8 ng/mL; in data set [22], 168.5 ng/mL; in data set [23], 155.8 ng/mL. Also, the Drug metabolism in data set [24] amounted to 303.2 ng/mL; in [25], 188.6 ng/mL; in [26], 147.9 ng/mL; in [27], 134.7 ng/mL; in data set [28], 97.2 ng/mL; in data set [29], 66.6 ng/mL.
For the compound `O=C(/C=C/c1cccc(S(=O)(=O)Nc2ccccc2)c1)NOCc1cccc(B(O)O)c1`, the half-maximal inhibitory concentration (IC50) worked out at 2200 nM in [3], 6580 nM in data set [4] and 12900 nM in data set [5].
Consider `O=C(/C=C/c1cccc(S(=O)(=O)Nc2ccccc2)c1)NO` [BELINOSTAT], for which the IC50 in data set [3] turned out to be 62 nM; in data set [4] it was 77 nM; in data set [5] it was 87 nM; in data set [30], 96 nM. The Activity entry is given as “Non-Toxic” in [31]; 167 mm3 in data set [32]; 194 mm3 in [33]; 167 mg in [34]; “Non-Toxic” in data set [37]. Moreover, the T/C in data set [35] was 22.3%. Besides, the inhibition in vivo at 10 mg/kg in [36] is 77.7%. Further, the concentration at 528 h in data set [38] was 23.4 ng/g.
